Screening results as filed in PubChem BioAssay.
Only some compounds are listed: those with a hit (about 6.5% of all), similar ones and a draw of the others.
PTK2B oligo ant = Pyk2 (human) oligomerization antagonism. AID 1347419. Q293 cells, Pyk2 FERM NanoBiT luminescence; active compounds read low. 99,000 tested, 0.83% active. Q14289. z-score (the deposit names both 25 µM and 10 µM);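 active = Z-score of -3 or lower, scaled per plate to the spread of control and sample wells; inactive = z-score above -3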;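 also: negative z-score means lost luminescence so less FERM oligomerization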
Target sequence (Q14289 whole entry, looked up): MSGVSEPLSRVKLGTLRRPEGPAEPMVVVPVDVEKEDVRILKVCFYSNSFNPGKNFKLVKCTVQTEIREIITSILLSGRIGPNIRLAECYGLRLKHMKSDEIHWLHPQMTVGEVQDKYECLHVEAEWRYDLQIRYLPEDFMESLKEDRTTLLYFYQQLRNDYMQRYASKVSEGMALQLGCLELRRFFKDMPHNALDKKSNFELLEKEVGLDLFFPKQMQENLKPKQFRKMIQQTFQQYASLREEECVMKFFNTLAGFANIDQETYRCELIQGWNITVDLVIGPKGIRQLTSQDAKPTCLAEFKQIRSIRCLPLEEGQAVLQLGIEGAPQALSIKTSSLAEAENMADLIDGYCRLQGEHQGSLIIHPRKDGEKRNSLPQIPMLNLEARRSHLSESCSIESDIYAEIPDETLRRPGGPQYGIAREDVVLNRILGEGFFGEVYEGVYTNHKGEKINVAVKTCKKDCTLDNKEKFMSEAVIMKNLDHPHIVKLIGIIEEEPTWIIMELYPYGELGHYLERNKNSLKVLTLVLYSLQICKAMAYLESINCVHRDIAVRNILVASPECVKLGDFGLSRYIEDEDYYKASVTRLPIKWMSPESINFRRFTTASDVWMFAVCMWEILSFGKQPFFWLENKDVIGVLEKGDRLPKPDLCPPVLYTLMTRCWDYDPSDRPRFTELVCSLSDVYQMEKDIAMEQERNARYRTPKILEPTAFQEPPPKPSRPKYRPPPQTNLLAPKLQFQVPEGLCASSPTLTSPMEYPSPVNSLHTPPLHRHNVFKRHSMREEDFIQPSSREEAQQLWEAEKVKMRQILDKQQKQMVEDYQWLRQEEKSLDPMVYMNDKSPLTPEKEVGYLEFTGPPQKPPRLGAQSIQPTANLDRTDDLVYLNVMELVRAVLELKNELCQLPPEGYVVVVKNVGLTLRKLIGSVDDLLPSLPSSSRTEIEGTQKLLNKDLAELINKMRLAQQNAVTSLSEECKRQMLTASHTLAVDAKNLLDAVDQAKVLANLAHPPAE
Ecoli tolC = blocks growth of E. coli BW25113 tolC mutant. growth inhibition, % at 10 µM (by protocol). OD615. 65,000 tested, 2.2% active;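 active = growth inhibition at or above a cutoff equal to the mean over every tested compound plus 3 SD, cut at about 60% in these data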;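 also: growth measured after 20 h incubation at 37 °C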
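signal = optical density read at 615 nm | test system = E. coli ΔtolC::kan strain BW25113 | timing = 20 h compound exposure of bacteria at 37 °C | buffer or medium = LB medium plus 50 µg/mL kanamycin | compound dosing = 10 µM final, single dose | evaluation = % inhibition of E. coli growth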
E coli WT exp = blocks growth of wild type E. coli BW25113. OD600 absorbance. AID 710. 98,000 tested, 0.15% active. growth inhibition, % at 100 µM;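 active = growth inhibition above about 50% at one test dose, limit read from the data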;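 also: growth measured after 20 h incubation at 37 °C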
Calb biofilm kill = kills Candida albicans biofilms; C. albicans biofilm + clotrimazole, Alamar Blue; inhibition, % at 6 µM; 85,000 tested, 0.14% active; AID 834;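 active = inhibition above 20%; inactive = inhibition below 20%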;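 also: preformed 24 hr biofilms exposed to compound for 48 hr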
PostGolgi ctrl = inhibits growth of the yeast control strain. efflux-deficient yeast background strain, growth absorbance A615, 16 h. inhibition, % at 10 µM. 98,000 tested, 5% active
PostGolgi yeast = growth inhibition of a yeast mutant, post-Golgi transport screen; AID 739; inhibition, % at 10 µM; post-Golgi transport phenotypic cell assay; 98,000 tested, 0.9% active;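 also: yeast cells grown in 1536-well plates; yeast grown about 18 h at 30C before absorbance read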
Of the large screens only hits and unclear results are named; the others gave an inactive call. Rule as the data show it, unless noted: active = inhibition above about 30%; inactive = the rest.

CCOC(=O)Cc1ccc(NS(=O)(=O)c2ccc(SC)cc2)cc1	Ecoli tolC 70
COc1ccc(CNc2nc(NCc3ccc(OC)cc3)n(C(C)=O)n2)cc1	none (no result: Ecoli tolC)
CCOC(=O)C1=C(CSc2nc(-c3ccccc3)ccc2C#N)OC(N)=C(C#N)C1c1cccnc1 (stereo not drawn)	PostGolgi yeast 61 (no result: Ecoli tolC)
CCOC(=O)NC(Nc1nc2ccccc2s1)(C(=O)OCC)C(F)(F)F (stereo not drawn)	none
Cc1ccccc1NC(=S)NCc1ccc2c(c1)OCO2	PostGolgi ctrl 38 (no result: Ecoli tolC, Calb biofilm kill)
Cc1ccccc1NC(=O)c1sc(Cl)nc1-c1ccccc1	PostGolgi ctrl 39 (no result: Ecoli tolC, Calb biofilm kill)
CCCCCc1nc2c(=O)n(C)c3ccccc3c2o1	none
COc1ccc(Nc2nnc(C)c(=O)[nH]2)cc1	none (no result: Ecoli tolC, Calb biofilm kill)
OC(Cn1cncn1)c1ccc(Cl)cc1Cl (stereo not drawn)	PostGolgi ctrl 40, PostGolgi yeast 78
Cn1c(C(=O)O)c(CC(=O)N2CCC(Cc3ccccc3)CC2)c2ccccc21	none (no result: Ecoli tolC, E coli WT exp, PostGolgi ctrl, PostGolgi yeast)
COC(=O)c1ccc(NC(=O)CN2CCN(c3ccc(Cl)cc3)CC2)cc1	PostGolgi yeast 44
C=C(C)COc1ccc(-c2nc(N)ncc2Oc2ccc(OC)cc2)c(O)c1	PTK2B oligo ant -4.7
O=C(Nc1cccc(S(=O)(=O)C(F)F)c1)c1ccc(Cl)c(S(=O)(=O)N2CCOCC2)c1	PTK2B oligo ant -3 (no result: Calb biofilm kill)
COc1ccccc1-c1cc(C(=O)N2CCc3ccccc3C2)c2ccccc2n1	PostGolgi ctrl 52 (no result: PTK2B oligo ant, Ecoli tolC, Calb biofilm kill)
Cc1ccc(C)c(NC(=S)NCc2ccc3c(c2)OCO3)c1	none (no result: Ecoli tolC, Calb biofilm kill)
CCN1CCN(CC(=O)NC2CCCCC2)C(=O)C1=O	none (no result: PTK2B oligo ant)
Nc1nc(SCC(=O)C23CC4CC(CC(C4)C2)C3)n[nH]1	none
Cc1ccc(O)c(-c2cc(C(=O)NCc3ccncc3)[nH]n2)c1	none
O=c1cc2c(nn1Cc1ccc(Cl)cc1)-c1ccccc1CC2	PostGolgi ctrl 48 (no result: Ecoli tolC)
Cc1cc(C)c2c(c1)SC1=NC(c3ccccc3)(C(F)(F)F)NC(=O)N12 (stereo not drawn)	PostGolgi ctrl 43 (no result: Ecoli tolC)
Cc1ccc2cc(C(c3nnnn3C3CCCC3)N(Cc3cccnc3)Cc3ccco3)c(=O)[nH]c2c1 (stereo not drawn)	Ecoli tolC 65
CCOC(=O)Cc1csc(NC(=O)c2c(O)c3ccccc3n(CC(C)C)c2=O)n1	PostGolgi ctrl 32 (no result: Ecoli tolC)
COC(=O)c1ccc(NC(=O)CN2CCN(c3cccc(Cl)c3)CC2)cc1	Ecoli tolC 75
O=S(=O)(N/N=C/c1ccc(Cl)cc1)c1ccc(Cc2ncc(C(F)(F)F)cc2Cl)s1	none (no result: Ecoli tolC)
O=C(Nc1ccncc1)c1cccc(F)c1	PostGolgi ctrl 32
CCOc1ccccc1C(=O)Nc1ccc2nc(N3CCN(c4ncccn4)CC3)cc(C)c2c1	none (no result: PTK2B oligo ant, E coli WT exp, PostGolgi ctrl, PostGolgi yeast)
CCC(C)(C(=O)NC1CCCC1)N(C(=O)c1ccccn1)c1ccc(C)cc1 (stereo not drawn)	none (no result: Ecoli tolC)
O=c1[nH]c(=O)n(-c2ccccc2)c2c1C(C(F)(F)F)(C(F)(F)F)N=C(CCC1CCCCC1)N2	PTK2B oligo ant -3.6 (no result: Ecoli tolC, E coli WT exp, Calb biofilm kill, PostGolgi ctrl, PostGolgi yeast)
COc1ccc(-c2[nH]ncc2/C=C(/C#N)C(=O)NC2CCCCCC2)cc1	PostGolgi ctrl 50 (no result: Ecoli tolC, Calb biofilm kill)
OC(Cn1cncn1)c1ccc(Cl)cc1 (stereo not drawn)	none
C/C=C(\C)CN1CCN(c2ccc(C)cc2)CC1	none (no result: Ecoli tolC)
CCn1nccc1C(=O)Nc1ccc(Cl)cc1Cl	PostGolgi ctrl 32
OC(c1ccc(Cl)cc1Cl)C(Cc1cccnc1)n1cncn1 (stereo not drawn)	PostGolgi yeast 45 (no result: Calb biofilm kill)
O=c1c(-c2nnc(SCc3ccc(Cl)cc3)o2)cccn1Cc1ccccc1	PostGolgi ctrl 61 (no result: Ecoli tolC, Calb biofilm kill)
O=C(O)C1C2C=CC(C3CC23)C1C(=O)N1CCc2ccccc21 (stereo not drawn)	none (no result: Ecoli tolC)
Cc1cc(/C=C2\SC(=S)NC2=O)c(C)n1C	PostGolgi ctrl 52 (no result: Ecoli tolC, Calb biofilm kill)
Oc1cnn(-c2ccccc2)c1	PostGolgi ctrl 32 (no result: Calb biofilm kill)
CCOC(=O)C1CCN(C(=S)Nc2cc(OC)c(OC)cc2C(=O)OC)CC1	none (no result: Ecoli tolC)
CC(C)Cn1c2ccccc2c2cc(C(=O)O)ccc21	none (no result: Ecoli tolC)
O=C(OCn1ncc(Br)c(Br)c1=O)c1c(F)cccc1F	PostGolgi yeast 57 (no result: PTK2B oligo ant, Ecoli tolC)
COc1ccc(NC(=O)c2c(F)c(F)c(F)c(F)c2F)cc1Cl	none
CC1=C(C(=O)OC(C)C)C(c2ccncc2)n2ncnc2N1 (stereo not drawn)	none
CCOC(=O)CSc1snnc1-c1ccccc1	none (no result: Ecoli tolC)
N#Cc1c(/N=C/c2ccco2)oc(-c2ccccc2)c1-c1ccccc1	Ecoli tolC 77 (no result: PTK2B oligo ant)
O=c1cc2c(nn1Cc1ccccc1Cl)-c1ccccc1CC2	PostGolgi ctrl 43 (no result: Ecoli tolC)
N#C[C@H]1[C@H](c2ccccc2)[C@](C#N)(C(=O)c2ccccc2)[C@@H]2C=Cc3ccccc3N21	none (no result: PTK2B oligo ant, Ecoli tolC, Calb biofilm kill)
CC(=O)Nc1ccc(S(=O)(=O)N2CCN(c3nc(NC4CCCC4)c4ccccc4n3)CC2)cc1	PTK2B oligo ant -3
CCOc1ccc2c(c1)-c1c(ssc1=S)C(C)(C)N2	PostGolgi ctrl 31 (no result: Ecoli tolC, Calb biofilm kill)
COc1ccccc1-c1cc(C(=O)NC(C)C)no1	none
CCCCn1c(NC(C)=O)c(C#N)c2nc3ccccc3nc21	none
Cc1cc(C)cc(N(CC(=O)NCc2cccnc2)S(C)(=O)=O)c1	none
CCc1cc2c(=O)c(-c3nc4ccccc4n3C)c(C)oc2c(CN(CC)CC)c1O	PostGolgi ctrl 35 (no result: Ecoli tolC)
COc1ccc(CNc2nc(NCc3ccc(OC)c(OC)c3)n(C(=O)c3cccs3)n2)cc1OC	PTK2B oligo ant -3.4 (no result: Ecoli tolC, Calb biofilm kill)
CSc1ccc(S(=O)(=O)NC2CCCCCC2)cc1	PostGolgi ctrl 70
Clc1ccc(SCCn2ccnc2)cc1	none
N#CC1=C2Nc3ccccc3N2C(=O)NC1(c1ccccc1)C(F)(F)F (stereo not drawn)	PTK2B oligo ant -3.1 (no result: Ecoli tolC, Calb biofilm kill)
O=C(CN1CCN(c2ccc(Cl)cc2)CC1)Nc1cccc(F)c1	PostGolgi ctrl 30
Cn1c(SCc2ccccc2)nnc1-c1ccc2c(c1)OCO2	none
O=c1[nH]c(=O)n(Cc2ccco2)c2c1C(C(F)(F)F)(C(F)(F)F)N=C(CCC1CCCCC1)N2	PTK2B oligo ant -4.1 (no result: Ecoli tolC)
COC(=O)C1=NN(N=O)C2(CC(=O)N(c3cc(C)cc(C)c3)C2=O)C1 (stereo not drawn)	none (no result: Ecoli tolC)
Cc1ccc2cc(C(c3nnnn3C3CCCC3)N(Cc3ccco3)Cc3cccs3)c(=O)[nH]c2c1 (stereo not drawn)	none (no result: Ecoli tolC)
O=C(Nc1ccccc1Oc1ccccc1)C1CC1	none
Cc1nnc(SCC(=O)NCc2ccccc2)[nH]c1=O	none (no result: Ecoli tolC)
O=C(Nc1ccccc1)N(O)c1ccc(Cl)cc1	none
O=C(CN1C(=O)C2C3C=CC(C3)C2C1=O)N1CC(=O)N(CCc2ccccc2)C(=O)C1 (stereo not drawn)	none
